Laboratory results taken from ChEMBL document CHEMBL1122630, “Inhibitors of inosinic acid dehydrogenase. 2-Substituted inosinic acids” (J Med Chem, 1984).

target: IMP dehydrogenase (Escherichia coli); experiment: Ability to inhibit Inosine-5'-monophosphate dehydrogenase isolated from Escherichia coli; details: not given

Point of comparison: `O=P(O)(O)OC[C@@H]1OC(n2cnc3c(O)nc(Cl)nc32)[C@@H](O)[C@H]1O` (some centres undefined), Ki 120 µM. Against it:
- Cc1nc(O)c2ncn(C3O[C@@H](COP(=O)(O)O)[C@H](O)[C@@H]3O)c2n1 (some centres undefined) — 5-fold higher, 600 µM
- COc1nc(O)c2ncn(C3O[C@@H](COP(=O)(O)O)[C@H](O)[C@@H]3O)c2n1 (some centres undefined) — 2.6-fold lower, 46 µM
- CCCc1nc(O)c2ncn(C3O[C@@H](COP(=O)(O)O)[C@H](O)[C@@H]3O)c2n1 (some centres undefined) — 1.6-fold higher, 190 µM

target: T1, Inosine-5'-monophosphate dehydrogenase (Escherichia coli K-12, UniProt P0ADG7); experiment: Ability to inhibit Inosine-5'-monophosphate dehydrogenase isolated from Escherichia coli; details: read-out: I50
T1 sequence (P0ADG7 whole entry): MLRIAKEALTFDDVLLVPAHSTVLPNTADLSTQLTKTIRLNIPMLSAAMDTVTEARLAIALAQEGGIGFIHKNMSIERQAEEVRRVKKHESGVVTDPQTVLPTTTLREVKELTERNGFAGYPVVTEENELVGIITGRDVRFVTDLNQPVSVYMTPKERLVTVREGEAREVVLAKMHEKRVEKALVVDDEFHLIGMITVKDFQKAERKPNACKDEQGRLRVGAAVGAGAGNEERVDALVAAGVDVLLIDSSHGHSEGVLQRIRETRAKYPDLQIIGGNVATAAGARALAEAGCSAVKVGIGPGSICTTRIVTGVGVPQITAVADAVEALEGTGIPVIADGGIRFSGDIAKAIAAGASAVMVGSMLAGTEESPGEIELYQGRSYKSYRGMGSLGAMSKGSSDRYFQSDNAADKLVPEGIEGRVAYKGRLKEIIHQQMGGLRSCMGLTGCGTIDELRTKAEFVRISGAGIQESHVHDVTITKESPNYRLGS
Outline: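 Crude E. coli IMP dehydrogenase (0–40% ammonium sulfate precipitate) in 0.05 M Tris pH 8.5 with 33.4 mM KCl, 1.5 mM glutathione, 0.8 mM NAD+ and 0.002 unit enzyme, run at 25 °C. NADH rise at 340 nm gave initial rates. I50 was read graphically at 50 µM IMP, with inhibitor levels bracketing 50%; duplicates agreed within 20%. Ki came from a competitive-equation fit over 10–75 µM IMP.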

Point of comparison: `O=[N+]([O-])c1ccc(CSc2nc(O)c3ncn(C4O[C@@H](COP(=O)(O)O)[C@H](O)[C@@H]4O)c3n2)cc1` (some centres undefined), IC50 56 µM. Against it:
- O=P(O)(O)OC[C@@H]1OC(n2cnc3c(O)nc(/C=C/c4ccccc4)nc32)[C@@H](O)[C@H]1O (some centres undefined) — within 1.5-fold, 69 µM
- CCCCCCCCCCc1nc(O)c2ncn(C3O[C@@H](COP(=O)(O)O)[C@H](O)[C@@H]3O)c2n1 (some centres undefined) — 2.7-fold higher, 150 µM
- O=P(O)(O)OC[C@@H]1OC(n2cnc3c(O)nc(SCc4ccccc4Cl)nc32)[C@@H](O)[C@H]1O (some centres undefined) — within 1.5-fold, 72 µM
- CCCCCCCc1nc(O)c2ncn(C3O[C@@H](COP(=O)(O)O)[C@H](O)[C@@H]3O)c2n1 (some centres undefined) — 4.8-fold higher, 270 µM
- O=[N+]([O-])c1cccc(CSc2nc(O)c3ncn(C4O[C@@H](COP(=O)(O)O)[C@H](O)[C@@H]4O)c3n2)c1 (some centres undefined) — 1.7-fold lower, 33 µM
- COc1ccc(-c2nc(O)c3ncn(C4O[C@@H](COP(=O)(O)O)[C@H](O)[C@@H]4O)c3n2)cc1 (some centres undefined) — 14-fold higher, 810 µM
- CCCCCCCCCc1nc(O)c2ncn(C3O[C@@H](COP(=O)(O)O)[C@H](O)[C@@H]3O)c2n1 (some centres undefined) — 2.9-fold higher, 160 µM
- CCCCCCc1nc(O)c2ncn(C3O[C@@H](COP(=O)(O)O)[C@H](O)[C@@H]3O)c2n1 (some centres undefined) — 10-fold higher, 580 µM
- CCCCCCCCc1nc(O)c2ncn(C3O[C@@H](COP(=O)(O)O)[C@H](O)[C@@H]3O)c2n1 (some centres undefined) — 12-fold higher, 680 µM
- O=P(O)(O)OC[C@@H]1OC(n2cnc3c(O)nc(Cc4cccnc4)nc32)[C@@H](O)[C@H]1O (some centres undefined) — 7.7-fold higher, 430 µM
- O=P(O)(O)OC[C@@H]1OC(n2cnc3c(O)nc(-c4ccccc4)nc32)[C@@H](O)[C@H]1O (some centres undefined) — higher, > 1000 µM
- O=P(O)(O)OC[C@@H]1OC(n2cnc3c(O)nc(Cc4ccccc4)nc32)[C@@H](O)[C@H]1O (some centres undefined) — 14-fold higher, 770 µM
- O=P(O)(O)OC[C@@H]1OC(n2cnc3c(O)nc(-c4cccnc4)nc32)[C@@H](O)[C@H]1O (some centres undefined) — higher, > 1000 µM
- O=[N+]([O-])c1cc(CSc2nc(O)c3ncn(C4O[C@@H](COP(=O)(O)O)[C@H](O)[C@@H]4O)c3n2)cc([N+](=O)[O-])c1 (some centres undefined) — 1.5-fold higher, 85 µM
